Experimental data: ChEMBL document CHEMBL5154785, “Hypothesis-Driven, Structure-Based Design in Photopharmacology: The Case of eDHFR Inhibitors” (J Med Chem, 2022)
pIC50: −log10 of the molar value. Converted amounts (≈) assume the structure as drawn. The source made the active and inactive calls. The rule behind the calls is not given here.

Legend:
[1] = Inhibition of Escherichia coli DHFR preincubated with NADPH for 3 mins followed by compound addition for 7 mins under dark condition by colorimetric assay
Outline: (§1)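 In-house E. coli DHFR expressed in BL21(DE3) and Ni-NTA purified. Enzyme (~20 ng) preincubated with 60 μM NADPH, then with inhibitor at 10^-5 to 10^-12 M final, 1% DMSO. Dark samples heat-adapted to the trans isomer; irradiated samples brought to PSS at 100 μM for 15–45 min. Reaction started with 15 μM dihydrofolate, A340 followed every 5 s for 300 s at 25 °C. Triplicates; activity taken relative to a DMSO control; IC50 from nonlinear regression.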

[2] = Inhibition of Escherichia coli DHFR irradiated with 390 nm light preincubated with NADPH for 3 mins followed by compound addition for 7 mins by colorimetric assay; outline: as §1
[3] = tested on: Escherichia coli; assay: Antibacterial activity against Escherichia coli CS1562 assessed as reduction in bacterial growth under dark condition measured after 24 hrs by plate reader method; type: functional
Outline: (§2)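 E. coli CS1562 grown overnight at 37 °C in LB with tetracycline (10 μg/mL), then diluted to 0.002 OD600. Compound serial dilutions made in DMSO and diluted 25-fold in LB. Irradiated set exposed to 355 nm for 30 min before adding cells; dark set not irradiated. Triplicates grown overnight at 37 °C with OD600 read every 10 min, background-corrected to t=0.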

[4] = tested on: Escherichia coli; assay: Antibacterial activity against Escherichia coli CS1562 assessed as reduction in bacterial growth irradiated with 355 nm light measured after 24 hrs by plate reader method; type: functional; conditions: CS1562, light or radiation study; outline: as §2
[5] = tested on: Escherichia coli; assay: Antibacterial activity against Escherichia coli CS1562 assessed as reduction in bacterial growth at 20 uM irradiated with 355 nm light measured after 24 hrs by plate reader method; type: functional, organism-based; outline: as §2
[6] = tested on: Escherichia coli; assay: Antibacterial activity against Escherichia coli CS1562 assessed as reduction in bacterial growth at 20 uM measured after 24 hrs under dark condition by plate reader method; type: functional, organism-based; outline: as §2
[7] = Half life of compound; type: physicochemical
Outline: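 Metastable-isomer thermal relaxation tracked as recovery of the π–π* band under stirring, at 25 °C in DMSO or eDHFR assay buffer, or at 37 °C in 10 mM Tris-HCl pH 7.0. Fitted to a first-order exponential.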

Row | SMILES | pIC50 [1] | pIC50 [2] | MIC [3] [µM] | MIC [4] [µM] | further results
1 | Nc1ncc(-c2ccc(/N=N/c3ccccc3)cc2)c(N)n1 | < 5.00 | < 5.00 | – | – | –
2 | COc1ccc(/N=N/c2ccc(COc3c(OC)cc(Cc4cnc(N)nc4N)cc3OC)cc2)cc1 | – | – | 20 (≈ 10 µg/mL) | 10 (≈ 5.01 µg/mL) | –
3 | COc1cc(Cc2cnc(N)nc2N)cc(OC)c1OCc1cc(F)c(/N=N/c2c(F)cccc2F)c(F)c1 | – | – | 10 (≈ 5.42 µg/mL) | 5 (≈ 2.71 µg/mL) | –
4 | COC(C)(C#Cc1cnc(N)nc1N)c1ccc(/N=N/c2cccc(C(=O)O)c2)cc1 (stereo not given) | – | – | – | – | Activity [5]: Active; Activity [6]: Active
5 | COc1cc(Cc2cnc(N)nc2N)cc(OC)c1OCc1cc(Cl)c(/N=N/c2c(Cl)cccc2Cl)c(Cl)c1 | – | – | > 80 | 10 (≈ 6.08 µg/mL) | –
6 | Nc1ncc(/N=N/c2ccccc2)c(N)n1 | < 5.00 | < 5.00 | – | – | half-life [7]: 10 s
7 | Nc1ncc(C#Cc2ccc(/N=N/c3ccccc3)cc2)c(N)n1 | < 5.00 | < 5.00 | – | – | –
